Reference: ChEMBL document CHEMBL1142962, “Antiproliferative prenylated stilbenes and flavonoids from Macaranga alnifolia from the Madagascar rainforest” (J Nat Prod, 2007)

Columns and labels:
[1] = tested on: MOLT-4; assay: Growth inhibition of MOLT4 cells; type: functional; conditions: Homo sapiens
Outline: (§1)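 Tested in the NCI 60 human tumour cell line screen, which was run by NCI. The value for each line is the GI50, the concentration giving 50% growth inhibition. Results are also shown as a mean graph across the full panel.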

[2] = tested on: HCT-15; assay: Growth inhibition of HCT15 cells; type: functional; conditions: Homo sapiens
[3] = tested on: EKVX; assay: Growth inhibition of EKVX cells; type: functional; conditions: Homo sapiens; outline: as §1
[4] = tested on: T47D; assay: Growth inhibition of T47D cells; type: functional; conditions: Homo sapiens; outline: as §1
[5] = tested on: UACC-62; assay: Growth inhibition of UACC62 cells; type: functional; conditions: Homo sapiens
[6] = tested on: NCI-H23; assay: Growth inhibition of NCI-H23 cells; type: functional; conditions: Homo sapiens
[7] = tested on: HOP-62; assay: Growth inhibition of HOP62 cells; type: functional; conditions: Homo sapiens
[8] = tested on: MDA-MB-231; assay: Growth inhibition of MDA-MB-231/ATCC cells; type: functional; conditions: Homo sapiens; outline: as §1
[9] = tested on: CAKI-1; assay: Growth inhibition of CAKI1 cells; type: functional; conditions: Homo sapiens; outline: as §1
[10] = tested on: CCRF-CEM; assay: Growth inhibition of CCRF-CEM cells; type: functional; conditions: Homo sapiens; outline: as §1
[11] = tested on: SK-MEL-28; assay: Growth inhibition of SK-MEL-28 cells; type: functional; conditions: Homo sapiens; outline: as §1
[12] = tested on: SF-295; assay: (§2) Growth inhibition of SF295 cells; type: functional; conditions: Homo sapiens
[13] = tested on: SF-295; assay: as §2; type: functional; conditions: Homo sapiens; outline: as §1; remark: listed apart in the source
[14] = tested on: SK-OV-3; assay: Growth inhibition of SKOV3 cells; type: functional; conditions: Homo sapiens
[15] = tested on: NCI-H322M; assay: Growth inhibition of NCI-H322M cells; type: functional; conditions: Homo sapiens
[16] = tested on: A2780 (human ovarian cancer); assay: Antiproliferative activity against drug-sensitive human A2780 cells
[17] = tested on: HOP-92; assay: Growth inhibition of HOP92 cells; type: functional; conditions: Homo sapiens
[18] = tested on: A498; assay: Growth inhibition of A498 cells; type: functional; conditions: Homo sapiens; outline: as §1
[19] = tested on: U-251; assay: Growth inhibition of U251 cells; type: functional; conditions: Homo sapiens
[20] = tested on: SK-MEL-2; assay: Growth inhibition of SK-MEL-2 cells; type: functional; conditions: Homo sapiens
[21] = tested on: SF-539; assay: Growth inhibition of SF539 cells; type: functional; conditions: Homo sapiens; outline: as §1
[22] = tested on: NCI-H522; assay: Growth inhibition of NCI-H522 cells; type: functional; conditions: Homo sapiens; outline: as §1
[23] = tested on: OVCAR-3; assay: Growth inhibition of OVCAR-3 cells; type: functional; conditions: Homo sapiens
[24] = tested on: NCI-H460; assay: Growth inhibition of NCI-H460 cells; type: functional; conditions: Homo sapiens
[25] = tested on: SW-620; assay: Growth inhibition of SW620 cells; type: functional; conditions: Homo sapiens; outline: as §1
[26] = tested on: RPMI-8226; assay: Growth inhibition of RPMI8226 cells; type: functional; conditions: Homo sapiens
[27] = read-out: Log LC50 (the source's name) (converted)

Structure (SMILES): COc1cc(/C=C/c2cc(O)c(CC=C(C)C)c(O)c2)cc2c1O[C@]1(C)C[C@@H](O)[C@@H](O)C(C)(C)[C@H]1C2 [SCHWEINFURTHIN E]
- CC50 [1, 27]: > 100 µM
- TGI ([1]; read-out: Log TGI (converted)): < 0.01 µM
- TGI ([1]; read-out: TGI): < 0.01 µM
- GI50 ([1]; read-out: pGI50 (converted)): < 0.01 µM
- GI50 [2]: 0.603 µM
- CC50 [2, 27]: 26.9 µM
- TGI ([2]; read-out: Log TGI (converted)): 3.63 µM
- GI50 [3]: 2.14 µM
- CC50 [3, 27]: > 100 µM
- TGI ([3]; read-out: Log TGI (converted)): 28.2 µM
- GI50 [4]: 3.24 µM
- CC50 [4, 27]: > 100 µM
- TGI ([4]; read-out: Log TGI (converted)): > 100 µM
- GI50 [5]: < 0.01 µM
- CC50 [5, 27]: 4.07 µM
- TGI ([5]; read-out: Log TGI (converted)): 0.372 µM
- GI50 [6]: 0.24 µM
- CC50 [6, 27]: 13.8 µM
- TGI ([6]; read-out: Log TGI (converted)): 2.34 µM
- GI50 [7]: < 0.01 µM
- CC50 [7, 27]: 7.76 µM
- TGI ([7]; read-out: Log TGI (converted)): 0.0759 µM
- GI50 [8]: 0.851 µM
- CC50 [8, 27]: 26.3 µM
- TGI ([8]; read-out: Log TGI (converted)): 3.47 µM
- GI50 ([9]; read-out: GI50): < 0.01 µM
- CC50 [9, 27]: 0.55 µM
- TGI ([9]; read-out: Log TGI (converted)): < 0.01 µM
- TGI ([9]; read-out: TGI): < 0.01 µM
- GI50 ([9]; read-out: pGI50 (converted)): < 0.01 µM
- GI50 [10]: < 0.01 µM
- CC50 [10, 27]: > 100 µM
- TGI ([10]; read-out: Log TGI (converted)): 10 µM
- GI50 [11]: 0.372 µM
- CC50 [11, 27]: > 100 µM
- TGI ([11]; read-out: Log TGI (converted)): 5.25 µM
- GI50 [12]: < 0.01 µM
- CC50 [12, 27]: < 0.01 µM
- TGI ([12]; read-out: Log TGI (converted)): < 0.01 µM
- GI50 [13]: < 0.01 µM
- TGI [13]: < 0.01 µM
- LC50 [14]: 93.3 µM
- GI50 ([14]; read-out: GI50): 2.2 µM
- TGI ([14]; read-out: Log TGI (converted)): 11 µM
- GI50 ([14]; read-out: pGI50 (converted)): 2.75 µM
- GI50 [15]: 0.288 µM
- CC50 [15, 27]: 13.8 µM
- TGI ([15]; read-out: Log TGI (converted)): 2.24 µM
- IC50 [16]: 0.26 µM
- GI50 [17]: 0.794 µM
- CC50 [17, 27]: > 100 µM
- TGI ([17]; read-out: Log TGI (converted)): 5.13 µM
- LC50 [18]: > 100 µM
- GI50 ([18]; read-out: GI50): < 0.01 µM
- TGI ([18]; read-out: Log TGI (converted)): < 0.01 µM
- TGI ([18]; read-out: TGI): < 0.01 µM
- GI50 ([18]; read-out: pGI50 (converted)): < 0.01 µM
- GI50 [19]: < 0.01 µM
- CC50 [19, 27]: 32.4 µM
- TGI ([19]; read-out: Log TGI (converted)): 3.98 µM
- GI50 [20]: 3.72 µM
- CC50 [20, 27]: > 100 µM
- TGI ([20]; read-out: Log TGI (converted)): > 100 µM
- GI50 [21]: < 0.01 µM
- TGI ([21]; read-out: Log TGI (converted)): 0.158 µM
- GI50 [22]: 2 µM
- CC50 [22, 27]: > 100 µM
- TGI ([22]; read-out: Log TGI (converted)): > 100 µM
- GI50 ([23]; read-out: GI50): 2.2 µM
- CC50 [23, 27]: 24 µM
- TGI ([23]; read-out: Log TGI (converted)): 8.32 µM
- GI50 ([23]; read-out: pGI50 (converted)): 6.17 µM
- GI50 [24]: 0.151 µM
- CC50 [24, 27]: > 100 µM
- TGI ([24]; read-out: Log TGI (converted)): > 100 µM
- GI50 [25]: 0.11 µM
- CC50 [25, 27]: > 100 µM
- TGI ([25]; read-out: Log TGI (converted)): 2.04 µM
- GI50 [26]: < 0.01 µM
- CC50 [26, 27]: > 100 µM
- TGI ([26]; read-out: Log TGI (converted)): 0.0525 µM
